In ChEMBL document CHEMBL1123258 (J Med Chem, 1986):
pEC50, pIC50: −log10 of the molar value. Values after ≈ are worked out from the molar mass of the structure shown. Values joined by “and” are separate entries in the source; they are usually repeats but may differ in a detail not shown here. Equal entries are not always repeated.

Key:
[1] = Compound was evaluated for the percentage of hydrolysis of compound 2 formed at pH of 2; assay type: ADME; conditions: pH 2
Summary of the method: (§1)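 Stock solutions at 0.6 mg/mL in CH3CN (or CH3OH) were diluted 1:1 with phosphate buffer (pH 7), citrate buffer (pH 4) or 0.1 N HCl-KCl (pH 2). They were held at 23 °C for 22 h, then analysed by reverse-phase HPLC in 0.1 M NaH2PO4-CH3CN (75:25) with 254 nm absorbance. Each value is the amount detected at that time divided by the total detected at start.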

[2] = Compound was evaluated for the percentage of hydrolysis of compound 2 formed at pH of 4; assay type: ADME; conditions: pH 4; summary of the method: as §1
[3] = Compound was evaluated for the percentage of hydrolysis of compound 2 formed at pH of 7; assay type: ADME; conditions: pH 7; summary of the method: as §1
[4] = Compound was evaluated for the percentage of hydrolysis product (aglycon) formed at pH of 2; assay type: ADME; conditions: pH 2; summary of the method: as §1
[5] = Compound was evaluated for the percentage of hydrolysis product (aglycon) formed at pH of 4; assay type: ADME; conditions: pH 4; summary of the method: as §1
[6] = Compound was evaluated for the percentage of hydrolysis product (aglycon) formed at pH of 7; assay type: ADME; conditions: pH 7; summary of the method: as §1
[7] = Compound was evaluated for the overall absorbance loss at pH of 2; assay type: ADME; conditions: pH 2; summary of the method: as §1
[8] = Compound was evaluated for the overall absorbance loss at pH of 4; assay type: ADME; conditions: pH 4; summary of the method: as §1
[9] = Compound was evaluated for the overall absorbance loss at pH of 7; assay type: ADME; conditions: pH 7; summary of the method: as §1
[10] = Compound was evaluated for its stability after 22 hr in solution at pH of 2; assay type: physicochemical; conditions: pH 2, read-out: Recovery; summary of the method: as §1
[11] = Compound was evaluated for the change in Tm of isolated helical DNA in solution; assay type: ADME
Summary of the method: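 Thermal denaturation of calf thymus DNA, 5.2 × 10⁻⁵ M (P), with drug at 5.2 × 10⁻⁶ M, in 0.01 M phosphate buffer pH 7 with EDTA and 5% Me₂SO. ΔTm = Tm of DNA–drug complex minus Tm of DNA alone.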

L1210 [12] = assay: Compound was evaluated for the inhibition of DNA synthesis in leukemia L1210 cells; assay type: functional; conditions: Mus musculus, read-out: ED50 (the source's name)
Summary of the method: (§2)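 Actively growing L1210 cells exposed to drug for 3 h; drug dissolved first in Me₂SO, final 1% Me₂SO. Read-out is incorporation of [³H]thymidine into DNA or [³H]uridine into RNA. ED50 is the concentration giving 50% inhibition.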

L1210 [13] = assay: Compound was evaluated for the inhibition of RNA synthesis in leukemia L1210 cells; assay type: functional; conditions: Mus musculus, read-out: ED50 (the source's name); summary of the method: as §2
Mus musculus = species on record: Mus musculus; assay: Compound was evaluated for the antitumor efficacy at optimal dose against P388 in mice; assay type: functional
Summary of the method: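 Mice given 10⁶ P388 leukemia cells ip on day 0, then dosed ip on day 1 at the optimal dose. Efficacy expressed as % T/C, the mean survival time of treated over control mice; ≥120% counts as active.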

P388/S = assay: Compound was evaluated for the growth inhibition of P388/S cells.; assay type: functional, cell-based; conditions: Mus musculus
Summary of the method: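 P388/S is the sensitive line routinely used in screening. Cells were exposed to drug for 48 h before IC50 was determined.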

[14] = Compound was evaluated for the percentage of hydrolysis product formed at pH of 2; assay type: ADME; conditions: pH 2; summary of the method: as §1
[15] = Compound was evaluated for the percentage of hydrolysis product formed at pH of 4; assay type: ADME; conditions: pH 4; summary of the method: as §1
[16] = Compound was evaluated for its stability after 22 hr in solution at pH of 4; assay type: physicochemical; conditions: pH 4, read-out: Recovery; summary of the method: as §1
[17] = Compound was evaluated for its stability after 22 hr in solution at pH of 7; assay type: physicochemical; conditions: pH 7, read-out: Recovery; summary of the method: as §1
[18] = Compound was evaluated for the percentage of hydrolysis product formed at pH of 7; assay type: ADME; conditions: pH 7; summary of the method: as §1
HeLa [19] = assay: (§3) Compound was evaluated for the inhibition of colony formation in HeLa cells; assay type: functional, Mus musculus; conditions: Homo sapiens, read-out: ID50 (the source's name)
Summary of the method: (§4)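 Exponentially growing HeLa cells exposed to drug for 24 h, then plated at 50 cells/mL in drug-free medium. Colonies grown 7–10 days at 37 °C in humidified 95:5 air/CO₂, then scored. ID50 is the concentration giving 50% inhibition of colony growth.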

P388 = assay: Compound was evaluated for the growth inhibition of P388/S, cells.; assay type: functional, cell-based; conditions: Mus musculus
Summary of the method: (§5)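 Growth of P388/S cells, the routine screening line, and of the P388/ADR resistant subline measured after 48-h drug exposure. IC50 is the concentration giving 50% growth inhibition.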

[20] = Partition coefficient in octanol-phosphate buffer at pH 7.4; assay type: physicochemical
Summary of the method: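 Drug partitioned between octanol and phosphate buffer pH 7.4. Concentrations in each phase measured by UV absorbance; log P is the log of organic-phase over aqueous-phase concentration.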

HeLa [21] = assay: as §3; assay type: functional; conditions: Homo sapiens, read-out: ID50 (the source's name); summary of the method: as §4
P388/ADR = assay: Compound was evaluated for the growth inhibition of P388/ADR cells.; assay type: functional, cell-based; conditions: Mus musculus; summary of the method: as §5
[22] = Resistance index was measured as ratio of IC50 of P388/ADR to that of P388/S

Row | Compound | Change in Tm [11] | pEC50 (L1210 [12]) | pEC50 (L1210 [13]) | pIC50 (P388) | Absorbance [7] | Absorbance [8] | Absorbance [9] | remaining at 22 h [10] | T/C (Mus musculus) | further results
1 | COc1cccc2c1C(=O)c1c(O)c3c(c(O)c1C2=O)C[C@@](O)(C(=O)CO)C[C@@H]3OC1CC(N2CCOCC2C#N)C(O)C(C)O1 (stereo partly specified) | 8.7 | 8.52 | 9.28 |  | 67% | 37% | 17% | 10% | 262% and 233% | Hydrolysis [1]: 7%; Hydrolysis [2]: 8%; Hydrolysis [3]: 0.8%; Hydrolysis [4]: 8%; Hydrolysis [5]: 0.1%; Hydrolysis [6]: 0.3%; pIC50 (P388/S): 9.80
2 | COc1cccc2c1C(=O)c1c(O)c3c(c(O)c1C2=O)C[C@@](O)(C(=O)CO)C[C@@H]3OC1CC(N2CCOCC2)C(O)C(C)O1 (stereo partly specified) |  |  |  |  | 4% | 12% | 4% | 96% |  | Hydrolysis [14]: < 1%; Hydrolysis [15]: < 1%; remaining at 22 h [16]: 88%; remaining at 22 h [17]: 90%; Hydrolysis [18]: < 1%
3 | COc1cccc2c1C(=O)c1c(O)c3c(c(O)c1C2=O)C[C@@](O)(C(=O)CO)C[C@@H]3OC1CC2C(OC(CO)N2CCO)C(C)O1 (stereo partly specified) |  | 6.19 | 6.92 |  |  |  |  |  |  | 

More lines, main results first:

Row | Change in Tm [11] | pEC50 (L1210 [12]) | pEC50 (L1210 [13]) | pIC50 (P388) | Compound | Absorbance [7] | Absorbance [8] | Absorbance [9] | remaining at 22 h [10] | T/C (Mus musculus) | further results
4 | 12.8 | 5.80 | 6.24 | 7.17 | COc1cccc2c1C(=O)c1c(O)c3c(c(O)c1C2=O)C[C@@](O)(C(=O)CO)C[C@@H]3O[C@H]1C[C@H](N)[C@H](O)[C@H](C)O1 [DOXORUBICIN] |  |  |  |  | 182% and 273% | IC50 (HeLa [19]): 0.019 µg/mL (≈ 0.035 µM)
5 | 10.7 | 5.28 | 6.09 | 6.64 | COc1cccc2c1C(=O)c1c(O)c3c(c(O)c1C2=O)C[C@@](O)(C(=O)CO)C[C@@H]3OC1CC(NCCO)C(O)C(C)O1 (stereo partly specified) |  |  |  |  | 157% and 205% | logD [20]: 0.19; IC50 (HeLa [21]): 0.031 µg/mL (≈ 0.0528 µM); pIC50 (P388/ADR): 5.41; Ratio [22]: 17
